Screening results: PubChem, several laboratories
This is a sample that favours compounds with a hit; in the whole collection about 5.1% have one here.
NF-kB neuron act = compounds increasing NF-kB expression in human neuronal cells. NF-kB reporter expression; stronger effect = higher value. fold change at 12.5 µM. 190,000 tested, 1.6% active. AID 1239; in the data active = fold change above about 3.3
APP 5'UTR act = activates APP 5'UTR luciferase reporter | AID 1276 | 190,000 tested, 1% active | SH-SY5Y APP 5'UTR luciferase reporter, luminescence; zero percent = DMSO vehicle wells | activation, % at 2 µM;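 active = activation above a set limit, based on mean plus 3 SD of controls, cut at about 140% in these data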
STAT3 act-1 = STAT3 signaling activation; AID 871; U3A cells, IL-6 STAT3-luciferase reporter, luminescence; 100% = signal with IL-6 EC80 alone; activation (% of control), % at 5.6 µM; 190,000 tested, 0.91% active;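 active = activation above the screen-wide mean of compound activation plus 3 SD, cut at about 130% in these data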;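 also: 0% = background luminescence of wells with medium and substrate only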
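Material: human U3A cells carrying STAT3-luciferase construct. Measured by: reporter luminescence signal. Timing: compound 1 h, then IL-6 6 h at 37 °C.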
STAT1 act-1 = activators of IFN-gamma induced STAT1 signaling; NIH 3T3 STAT1-luciferase reporter, luminescence; 100% = IFN-gamma alone, no compound; 200,000 tested, 2.6% active; activation (% of control), % at 5.5 µM;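 active = activation above the screen-wide mean activation plus 3 SD, cut at about 130% in these data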;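 also: raw ratio to IFN-gamma control signal so 100% means no change and 0% no light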
STAT3 inh = reduces IL-6 driven STAT3 reporter signal | 190,000 tested, 0.89% active | U3A cells, IL-6 STAT3-luciferase reporter, luminescence; host cell line lacks STAT1 | AID 862 | inhibition, % at 5.5 µM;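 active = inhibition above the mean inhibition across all screened compounds plus 3 SD, cut at about 44% in these data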;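 also: 0% = DMSO only wells and 100% = 100 µM nifuroxazide control wells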
STAT1 inh = reduces IFN-gamma driven STAT1 reporter signal; inhibition, % at 5.5 µM; NIH 3T3 STAT1-luciferase reporter, luminescence; 200,000 tested, 0.35% active;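 active = inhibition above a set limit, the mean inhibition across all tested compounds plus 3 SD, cut at about 34% in these data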;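 also: 0% = IFN-gamma with DMSO and 100% = IFN-gamma with 300 µM nifuroxazide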
STAT3 act-2 = confirmation of STAT3 signaling activators | shares compounds with STAT3 act-1 | U3A STAT3-luciferase reporter, IL-6 potentiation, luminescence; U3A cells lack STAT1; 100 means same as IL-6 alone | potentiation (% of control), % at 5.7 µM | 1,200 tested, 64% active | AID 1267;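 active = percent activation of the STAT3 luciferase reporter above a set limit taken from the earlier primary screen, cut at about 130% in these data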;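 also: 0% = background signal of medium plus substrate and 100% = median of IL-6 with DMSO wells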
NFkB act STAT3ct = NF-kappaB activation in STAT3 activator counter-screen. human cells, NF-kappaB reporter activation. shares compounds with STAT3 act-1. 1,200 tested, 11% active. AID 1309. activation (% of control), % at 5.7 µM; in the data active = activation above about 120%;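 also: reporter induced by TNF-alpha stimulation; 100% = median of stimulated DMSO wells and 0% = no signal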
STAT1 act-2 = activates STAT1, counter-screen to STAT3 activators. activation (% of control), % at 5.7 µM. NIH 3T3 STAT1-luciferase reporter, IFN-gamma, luminescence. AID 1318. 1,200 tested, 13% active. shares compounds with STAT3 act-1;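 active = activation above the solvent-only control well mean plus 3 SD, set per screening run, cut at about 120% in these data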;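 also: 100% = IFN-gamma with DMSO median signal so 100% means no change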
Numbers without * were called inactive; . = no result shown.

SMILES | NF-kB neuron act | APP 5'UTR act | STAT3 act-1 | STAT1 act-1 | STAT3 inh | STAT1 inh | STAT3 act-2 | NFkB act STAT3ct | STAT1 act-2
COc1cc2c(cc1OC)-c1cc(N3CCCc4ccccc43)nc(=O)n1CC2 | 0.63 | -12 | 149* | 97 | -52 | 3 | 133* | 103 | 96
CCSc1nc(-c2cccs2)nc2ccccc12 | . | 14 | 94 | 100 | 12 | -1 | . | . | .
Cc1ccc(C(=O)Nc2ccc(C(=O)N/N=C/c3c[nH]c4ccccc34)cc2)cc1 | 0.3 | 0 | 148* | 95 | -50 | 6 | 122 | 97 | 98
O=S(=O)(Nc1cc(Sc2cccc3cccnc23)c(O)c2ccccc12)c1ccccc1 | 0.5 | -75 | 176* | 96 | -96 | 4 | 148* | 128* | 128*
CCOC(=O)CN(C(=O)c1ccccc1)c1ccccc1C | 0.97 | -11 | 106 | 107 | -3 | -8 | . | . | .
Oc1oc(-c2ccccc2)nc1C=Nc1cccc2ccccc12 | 1.4 | -6 | 144* | 101 | -46 | -1 | 129 | 106 | 97
COc1ccc(-n2c(SCC(=O)NCc3ccco3)nc3c([nH]c4ccccc43)c2=O)cc1 | 1 | 11 | 154* | 84 | -54 | 17 | 137* | 104 | 106
FC(F)(F)c1ccc(Oc2ccc(Cl)cc2Br)nc1 | 1.1 | 15 | 103 | 97 | 6 | 3 | . | . | .
O=C(CNC(=O)c1ccccc1F)OCc1nc2ccccc2s1 | 1 | 13 | 130 | 118 | -31 | -21 | . | . | .
CC1=C(C)C(=O)C(N2CCOCC2)=CC1=O | 0.95 | 3 | 143* | 110 | -58 | -11 | 139* | 100 | 104
Fc1cccc(Cl)c1CSc1ncn[nH]1 | 0.94 | 15 | 99 | 109 | 4 | -10 | . | . | .
Cc1ccc(N=Nc2c(N)nn3c(C)cc(C)nc23)cc1 | 1.1 | 0 | 89 | 105 | 14 | -6 | . | . | .
O=C1C(=C(c2ccccc2)c2ccccc2)Nc2ccccc21 | 1.2 | 6 | 147* | 91 | -47 | 10 | 139* | 101 | 95
COc1ccccc1C(=O)Nc1cc2ccccc2oc1=O | 2.3 | 16 | 184* | 121 | -87 | -22 | 192* | 135* | 166*
CCOC(=O)c1cnn(-c2nc3c(C)cccc3s2)c1C | 1.4 | 7 | 152* | 98 | -62 | 2 | 130 | 101 | 102
CC(C)(C)c1cn(-c2ccccc2)c(=S)[nH]1 | 1.1 | 0 | 99 | 107 | 5 | -7 | . | . | .
Cc1nc2nc(-c3ccc(Cl)cc3)nn2c(C)c1Cl | 1.9 | 9 | 167* | 92 | -84 | 9 | 164* | 118 | 124*
CCN(CC)C(=O)N1CCc2ccccc21 | 1.2 | -1 | 146* | 96 | -40 | 4 | 151* | 105 | 101
COc1cc(/C=N/NC(=S)NC(C)C)ccc1OCC(=O)Nc1c(C)cc(C)cc1C | 1.2 | 0 | 147* | 94 | -60 | 7 | 137* | 99 | 102
CCOC(=O)c1c(/N=C/N(C)C)sc(C)c1C | 1.2 | 5 | 105 | 103 | 1 | -5 | . | . | .
CC(=O)Nc1ccc(NC(=O)CSc2nc(C)nc3sc(C)c(C)c23)cc1 | 1.2 | 16 | 100 | 111 | 2 | -14 | . | . | .
Cc1c(C(=O)NCc2cccnc2)oc2ccc(S(=O)(=O)N3CC(C)CC(C)C3)cc12 (stereo not drawn) | 1.1 | 3 | 136* | 96 | -46 | 2 | 160* | 102 | 102
